Assay outcomes: PubChem BioAssay, several laboratories
Granule exo inh = lytic granule exocytosis inhibition. 0.66% of 360,000 active. TALL-104 LAMP-1 surface exposure, flow cytometry; cells stimulated with thapsigargin and PMA. AID 651702. inhibition, % at 10 µM;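 active = inhibition above about 55%, limit read from the data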
ABCB6 inh MLPCN = inhibitors of human ABC transporter ABCB6 | Q9NP58 | K562-ABCB6 porphyrin accumulation, flow cytometry, 1 h; hits give low values | fluorescence ratio to DMSO, % at 10 µM | 0.19% of 360,000 active | AID 602162;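 active = fluorescence ratio to DMSO below 75%, the collection mean minus 3 SD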;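 note: signal is porphyrin accumulated inside mitochondria; 100% equals median channel fluorescence of DMSO control wells; lower ratio means ABCB6 inhibition with less porphyrin fluorescence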
MC4R antagonist = human MC4R antagonism in cAMP assay; inhibition, % at 6.5 µM; 0.48% of 360,000 active; MC4R-expressing cells, MTII-stimulated cAMP, LANCE TR-FRET;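 active = inhibition above its plate's cutoff, the mean of tested wells on that plate plus 3 SD, cut at about 29% in these data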;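 note: 0% = Melanotan II alone and 100% = Melanotan II plus saturating MCL0020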
Target sequence (P32245 whole entry, looked up): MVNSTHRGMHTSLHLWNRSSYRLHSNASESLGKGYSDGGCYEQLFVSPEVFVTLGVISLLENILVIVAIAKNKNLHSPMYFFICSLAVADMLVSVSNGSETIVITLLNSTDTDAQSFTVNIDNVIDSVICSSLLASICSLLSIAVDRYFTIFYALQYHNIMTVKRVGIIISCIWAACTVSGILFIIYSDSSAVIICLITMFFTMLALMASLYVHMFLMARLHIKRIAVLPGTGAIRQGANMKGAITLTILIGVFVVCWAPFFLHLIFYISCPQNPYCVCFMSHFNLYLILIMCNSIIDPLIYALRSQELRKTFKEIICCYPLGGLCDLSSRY
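Material: human MC4R-expressing U2OS cells. Probe or stimulus: Melanotan II challenge. Dosing: 6.5 µM single dose. Times: 30-min compound, 1-h challenge, 1-h detection, room temperature. Technique: TR-FRET with Eu-cAMP and labeled anti-cAMP, 671 nm. Replication: singlicate.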
TbMetRS inhib = Trypanosoma brucei MetRS inhibition | inhibition, % at 11.9 µM | purified T. brucei MetRS, ATP depletion, Kinase-Glo luminescence | 0.4% of 360,000 active;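 active = inhibition above a per-plate cutoff of the control wells' mean inhibition plus 3 SD, cut at about 5.5% in these data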;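 note: 0% = DMSO wells median and 100% = median of wells with control inhibitor compound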
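Material: parasite MetRS enzyme / Replication: singlicate, one well per compound / Signal: luminescence of leftover ATP / Schedule: 2 h aminoacylation at 25 °C after 15 min preincubation / Medium: HEPES-MgCl2-KCl buffer plus DTT, spermine, BSA, pyrophosphatase / Doses: 11.9 µM single point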
hiPSC survival = hiPSC single-cell survival enhancement; 0.044% of 360,000 active; AID 602274; ATPlite luminescence; 100% = ROCK inhibitor wells, 0% = DMSO; survival enhancement, % at 20 µM; in the data active = survival enhancement above about 18%;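 note: cells exposed to compounds for 16 hours before the ATP read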
MC4R barr agon = agonists of human melanocortin 4 receptor (MC4R) beta-arrestin; P32245; U2OS MC4R beta-arrestin complementation, luminescence; percent of melanotan II response, DMSO zero; activation, % at 8.9 µM; 0.98% of 360,000 active; AID 540308;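 active = activation above a per-plate cutoff, the mean activation of sample wells on that plate plus 3 SD, cut at about 8% in these data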
Granule exo CP1 = blocks lytic granule exocytosis; shares compounds with Granule exo inh; TALL-104 cells, LAMP-1 externalization, flow cytometry; stimulated with PMA plus thapsigargin; inhibition, % at 10 µM; 11% of 1,500 active; in the data active = inhibition above about 60%;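 note: 0% = stimulated vehicle wells and 100% = unstimulated wells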
The depositor's hits bear a star; . = not tested or not shown. In the library only some 2.6% were active in any assay of this set; here they are far more common.

SMILES	Granule exo inh	ABCB6 inh MLPCN	MC4R antagonist	TbMetRS inhib	hiPSC survival	MC4R barr agon	Granule exo CP1
COc1ccc(C(=O)CCN2CCN(c3ccc(OC)cc3)CC2)cc1	101.2*	106.0	20.9	-0.2	-0.3	-1.3	-3.9
Cc1ccc(S(=O)(=O)N2CCN(C(=O)CSc3nccn3C)CC2)cc1	0.4	92.0	0.0	-0.5	-0.5	-0.5	.
CCOC(=O)c1cc(-c2csc(-c3cccc(Cl)c3)n2)on1	5.8	100.0	8.3	-0.7	-0.3	0.6	.
COc1cc(NC(=O)c2cc(C)on2)cc(OC)c1OC	0.9	102.0	10.5	-0.5	3.1	-1.3	.
O=C(c1cccs1)n1nc(-c2cccnc2)nc1NCc1ccco1	1.4	97.0	-16.8	-0.8	0.0	4.6	.
CCOC(=O)c1c(CN2CCN(CCO)CC2)n(-c2ccccc2)c2cc(Br)c(O)cc12	78.9*	95.0	13.8	-0.5	-0.9	-0.5	-0.7
c1ccc(-c2nnc(SCc3nc4ccccc4[nH]3)n2Cc2ccco2)cc1	-2.1	97.0	-3.3	3.1	-2.0	-2.8	.
CNCc1ccccc1Sc1cc(O)ccc1O	73.4*	102.0	11.8	0.8	-1.4	-2.3	9.2
COc1cc(OC)c(OC)cc1/C=C(\C#N)C(=O)NCc1cccs1	0.1	98.0	0.6	-0.6	-0.2	-1.1	.
O=C(Nc1ccc(S(=O)(=O)Nc2ccccc2)cc1)c1ccc(CN2CCOCC2)cc1	75.7*	98.0	20.4	-0.1	0.5	-2.5	9.4
CN1CCN(CCCNC(=O)c2ccc(/C=C3\Sc4ccccc4N(Cc4ccc(F)cc4)C3=O)cc2)CC1	64.3*	97.0	-5.3	-0.5	-0.8	3.3	76.6*
CCOC(=O)c1ccc(NC(=S)Nc2cccc(N)n2)cc1	9.3	99.0	-1.8	-0.3	0.1	-0.6	.
Nn1c(SCC(=O)NCC2CCCO2)nnc1-c1cc(Cl)ccc1Cl (centres undefined)	9.5	100.0	5.7	-0.5	-0.5	-2.9	.
COC(=O)COc1cccc(NS(=O)(=O)c2cccc([N+](=O)[O-])c2)c1	4.9	315.0	1.1	-1.0	1.8	-0.4	.
N#CC1=C(N)Oc2n[nH]c(-c3ccc(F)cc3)c2C1c1ccncc1 (centres undefined)	0.4	94.0	-16.4	-0.1	2.2	-1.0	.
COc1ccc(-c2cc(CNc3nc(NCc4ccccc4OC)nc4ccsc34)on2)cc1	66.2*	98.0	4.7	-0.2	2.2	0.7	52.4
O=c1c2ccccc2sn1-c1ccccc1F	68.7*	105.0	-0.1	-0.5	3.1	-0.1	102.3*
O=C(NCc1ccccc1)C1(c2ccccc2)CCN(S(=O)(=O)c2ccccc2)CC1	62.7*	96.0	-4.5	-1.6	-4.1	1.7	-3.3
O=C(CCN1CCOCC1)c1ccc(Br)cc1	95.7*	99.0	8.6	-0.4	0.8	-0.7	40.9
COc1ccc(CC(=O)Nc2cc(Cl)ccc2N2CCCC2)cc1	66.9*	100.0	10.2	-0.3	1.9	1.7	-3.8
COc1ccc(Cl)cc1C(=O)Nc1ccccc1N1CCCCC1	56.8*	99.0	9.0	-0.5	-0.3	-1.9	-4.1
CC1CCCCC12NC(=O)N(CC(=O)N1CCc3ccccc3C1)C2=O (centres undefined)	7.3	112.0	4.9	-0.5	0.4	0.8	.
COc1ccc(NC(=O)CCc2nnc3ccc(N4CCC(C)CC4)nn23)cc1OC	2.5	106.0	-1.3	-0.2	1.7	-1.4	.
CN(C)c1ccc(C(C(=O)NCC2CCCO2)N(C(=O)c2snc(C(N)=O)c2N)c2ccccc2)cc1 (centres undefined)	18.0	95.0	1.5	-0.8	-0.3	-0.9	.
CN(C)C(=O)c1c2c(nc3ccccc13)CCCC2	107.4*	101.0	7.7	0.2	-0.1	-2.3	-10.6
SMILES	Granule exo inh	ABCB6 inh MLPCN	MC4R antagonist	TbMetRS inhib	hiPSC survival	MC4R barr agon	Granule exo CP1
CC(C)NC(=O)c1c(CSc2ccccc2)noc1C(=O)NCc1ccccc1	-24.7	90.0	-2.6	-0.3	0.1	-0.2	.
CCOC(=O)c1cc(-c2csc(Nc3c(C)cc(C)cc3C)n2)on1	90.8*	91.0	23.2	-0.9	-0.2	2.5	85.7*
CC(=O)CCc1oc2ccc(C)cc2c1-c1ccc(C)o1	91.3*	97.0	5.4	-0.5	-0.3	-0.7	-10.7
Cc1nnc(NC(=O)CSc2nnc(CC(=O)Nc3ccccc3C)n2C)s1	19.3	96.0	6.9	-0.2	-0.5	2.1	.
COc1ccc2[nH]c3c(NCCCN4CCCC4=O)ncnc3c2c1	-2.0	110.0	4.3	0.9	-0.7	1.0	.
CCCCCN(C(=O)CCC(=O)OCC(=O)N(CC)c1ccccc1)c1c(N)n(CCCC)c(=O)[nH]c1=O	-3.7	100.0	-2.7	-0.3	0.2	-1.2	.
O=C1N[C@@H](Cc2ccccc2)COC(=O)[C@@H](Cc2ccc(F)cc2)CC/C=C/C[C@H]1CC(=O)N(CCO)Cc1ccccc1	-21.1	91.0	6.2	0.3	-1.6	-0.4	.
O=C(Nc1ccccc1N1CCCCC1)c1cccc(OC(F)F)c1	99.2*	104.0	13.0	0.5	0.0	-0.2	-13.6
O=C(c1ccc2ccccc2c1)C1CCCN(C(=O)c2cccnc2)C1 (centres undefined)	65.8*	100.0	15.3	0.3	-0.6	-1.3	-3.5
Cc1cc2c(cc1C)CSC(c1c(O)ccc3ccccc13)SC2	75.9*	90.0	4.6	0.0	-4.4	-0.2	10.8
O=C1NC[C@H](Cc2ccccc2)N(CCc2cccc(F)c2)C1=O	61.3*	101.0	8.4	-0.2	1.5	-2.3	-12.9
COc1ccccc1OCCNC(=O)CNC(=O)c1ccc(C(C)(C)C)cc1	-0.3	101.0	4.7	-0.6	-0.5	-0.7	.
Cc1cccc(NS(=O)(=O)c2cccc(C(=O)NCC(C)(C)N3CCOCC3)c2)c1	-1.8	93.0	-3.0	-0.5	1.0	-0.4	.
CCOC(=O)c1cnc2cc(F)c(F)cc2c1N1CCN(C)CC1	-1.3	101.0	24.2	-0.1	-0.8	0.5	.
CNS(=O)(=O)c1ccc(CNC[C@H]2O[C@@H](n3cc(C)c(=O)[nH]c3=O)C[C@@H]2O)cc1	-0.6	102.0	15.5	0.8	3.2	0.2	.
CCOc1ccc(NC(=O)Cn2c(=O)n(CCCC(=O)NC3CCN(Cc4ccccc4)CC3)c(=O)c3ccccc32)cc1	60.8*	93.0	-1.3	0.4	-0.5	0.6	-10.0
Cc1ccc(C(=O)CN2C(=O)c3ccccc3S2(=O)=O)cc1	11.0	96.0	9.2	-0.2	-0.5	-1.6	.
CCOC(=O)c1c(CN2CCN(C)CC2)n(-c2ccccc2)c2cc(Br)c(O)cc12	59.0*	93.0	3.7	0.0	-0.3	1.9	-6.3
